From ChEMBL document CHEMBL1681757, “Discovery of potent dipeptidyl peptidase IV inhibitors derived from β-aminoamides bearing substituted [1,2,3]-triazolopiperidines for the treatment of type 2 diabetes” (Bioorg Med Chem Lett, 2011)

What was measured:
[1] = AUC (0 to t) in rat at 20 mg/kg, po; format: ADME, organism-based; set-up: dose 20 mg/kg, route oral; details: plasma
Summary of the method: (§1)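 Healthy male rats (200–220 g), four per group, dosed orally at 20 mg/kg. Plasma exposure parameters derived: Cmax, Tmax, terminal half-life after oral dosing, and area under the concentration curve.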

[2] = Tmax in rat at 20 mg/kg, po; format: ADME, organism-based; set-up: dose 20 mg/kg, route oral; details: in vivo; summary of the method: as §1
[3] = Cmax in rat at 20 mg/kg, po; format: ADME, organism-based; set-up: dose 20 mg/kg, route oral; details: in vivo; summary of the method: as §1
[4] = Terminal half life in rat at 20 mg/kg, po; format: ADME, organism-based; set-up: dose 20 mg/kg, route oral; details: in vivo, read-out: beta t1/2 (converted); summary of the method: as §1
Mus musculus [5] = organism: Mus musculus; assay: animal or person; details: ICR, Blood, po, 1 h, read-out: INH
Mus musculus [6] = organism: Mus musculus; assay: animal or person; details: ICR, Blood, po, 1 h, read-out: INH; remark: listed apart in the source

| AUC(0-t) [1] [ng·h/mL] | Tmax [2] [h] | Cmax [3] [ng/mL] | half-life [4] [h] | Structure (SMILES) | inhibition in vivo at 10 mg/kg (Mus musculus [5]) [%] | inhibition in vivo at 3 mg/kg (Mus musculus [6]) [%] |
| --- | --- | --- | --- | --- | --- | --- |
| 2520 | 1 | 695 | 2.27 | Cl.N[C@@H](CC(=O)N1CCn2nnc(C(F)F)c2C1)Cc1cc(F)c(F)cc1F | – | – |
| 871 | 0.63 | 231 | 2.23 | Cl.NC(=O)c1nnn2c1CN(C(=O)C[C@H](N)Cc1cc(F)c(F)cc1F)CC2 | – | – |
| 1130 | 0.38 | 600 | 2.18 | Cl.N[C@@H](CC(=O)N1CCn2nnc(-c3ccc(C(=O)O)cc3)c2C1)Cc1cc(F)c(F)cc1F | – | – |
| 730 | 1 | 255 | 1.87 | Cl.N[C@@H](CC(=O)N1CCn2nnc(-c3ccco3)c2C1)Cc1cc(F)c(F)cc1F | – | – |

| Structure (SMILES) | AUC(0-t) [1] [ng·h/mL] | Tmax [2] [h] | Cmax [3] [ng/mL] | half-life [4] [h] | inhibition in vivo at 10 mg/kg (Mus musculus [5]) [%] | inhibition in vivo at 3 mg/kg (Mus musculus [6]) [%] |
| --- | --- | --- | --- | --- | --- | --- |
| N[C@@H](CC(=O)N1CCn2nnc(C(F)(F)F)c2C1)Cc1cc(F)c(F)cc1F.O=C(O)/C=C/C(=O)O | 4560 | 0.88 | 965 | 2.53 | 27 | 19 |
| N[C@@H](CC(=O)N1CCn2nnc(-c3ccccn3)c2C1)Cc1cc(F)c(F)cc1F.O=C(O)/C=C/C(=O)O | 2510 | 1.38 | 484 | 2.67 | – | – |
| N[C@@H](CC(=O)N1CCn2nnc(-c3cnco3)c2C1)Cc1cc(F)c(F)cc1F.O=C(O)/C=C/C(=O)O | 1640 | 1.88 | 475 | 1.35 | – | – |
